Measurements gathered from unrelated publications.
Each line is one published result; the experiments were not run side by side.
Target: Discoidin domain-containing receptor 2 (DDR2, Homo sapiens, UniProt Q16832)
Sequence (Q16832 22-855, as in one of the studies): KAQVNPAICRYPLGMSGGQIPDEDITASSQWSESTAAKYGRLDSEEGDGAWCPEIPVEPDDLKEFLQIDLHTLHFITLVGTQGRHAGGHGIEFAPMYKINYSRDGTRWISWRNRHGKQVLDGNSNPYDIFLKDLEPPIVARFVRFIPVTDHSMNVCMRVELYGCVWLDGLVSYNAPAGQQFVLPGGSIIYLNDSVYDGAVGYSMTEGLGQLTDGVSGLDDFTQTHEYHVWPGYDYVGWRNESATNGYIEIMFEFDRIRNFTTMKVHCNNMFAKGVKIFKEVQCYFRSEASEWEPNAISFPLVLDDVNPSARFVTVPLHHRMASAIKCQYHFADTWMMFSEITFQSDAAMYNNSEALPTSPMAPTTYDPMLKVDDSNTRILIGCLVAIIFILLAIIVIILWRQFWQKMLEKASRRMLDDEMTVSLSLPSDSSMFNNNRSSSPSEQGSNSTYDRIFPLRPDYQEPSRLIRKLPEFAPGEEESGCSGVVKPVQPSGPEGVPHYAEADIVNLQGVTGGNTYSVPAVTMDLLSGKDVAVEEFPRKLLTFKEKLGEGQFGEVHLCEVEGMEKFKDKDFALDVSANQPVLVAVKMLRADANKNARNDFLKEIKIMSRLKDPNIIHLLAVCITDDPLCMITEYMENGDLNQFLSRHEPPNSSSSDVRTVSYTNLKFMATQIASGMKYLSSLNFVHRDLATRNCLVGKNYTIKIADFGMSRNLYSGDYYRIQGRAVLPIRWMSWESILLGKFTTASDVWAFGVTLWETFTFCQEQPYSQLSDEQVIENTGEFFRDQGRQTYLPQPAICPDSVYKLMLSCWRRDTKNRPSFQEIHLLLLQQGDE

`C[C@@H]1CCN(c2nccc(-c3cnn4ncccc34)n2)C1` has a remaining binding of 66% (binding; 1 µM).
For `CN(C)CC#Cc1ccc(OCCCc2sc(N3CCc4cccc(C(=O)Nc5nc6ccccc6s5)c4C3)nc2C(=O)O)c(F)c1`, the remaining binding was 83% (cell-free assay, competition with immobilised ligand; 1 µM).
`O=C(c1ccc(Nc2nccc(-c3cc4ccccc4s3)n2)cc1)N1CCC(N2CCCC2)CC1` has a remaining binding of 20% (binding, competition with immobilised ligand; 1 µM).
`FC(F)(F)Oc1cccc(-c2cnc3ccc(-c4ccncc4)nn23)c1` gave a remaining binding of 55% (cell-free assay, competition with immobilised ligand; 5 µM).
With `Nc1ncc2c(n1)-c1c([nH]c3ccc(C#CC4CC4)cc13)CCCC2` the remaining binding was 80% (binding, competition with immobilised ligand; 1 µM).
The remaining binding of `O=C(Nc1c[nH]nc1C(=O)NC1CCNCC1)c1cc(F)cc(F)c1` is reported as 94% (binding, competition with immobilised ligand; 1 µM).
The remaining binding of `CC(=O)C1=C(C)N(c2cccc(C(F)(F)F)c2)C(=O)N[C@@H]1c1ccc(C#N)nc1` is reported as 87.6% (cell-free assay, competition with immobilised ligand; 1 µM).
`COc1ccnn2ncc(-c3ccnc(N(C)C)n3)c12` has a remaining binding of 67% (binding; 1 µM).
For `O=C(c1ccc(Nc2ncc(Cl)c(-c3ccc(Cl)s3)n2)cc1)N1CCC(N2CCCC2)CC1`, the remaining binding was 33% (binding, competition with immobilised ligand; 1 µM).
With `Cn1nc(C(F)(F)F)cc1-c1cnc(N2CCc3cc(S(=O)(=O)Nc4c(F)cc(Cl)cc4F)cc(N4CCCC4=O)c32)nc1` the remaining binding was 80% (cell-free assay, competition with immobilised ligand; 1 µM).
The remaining binding of `O=C(c1ccc(Nc2ncc(Cl)c(-c3cc4ccccc4s3)n2)cc1)N1CCC(N2CCCC2)CC1` is reported as 23% (binding, competition with immobilised ligand; 1 µM).
The remaining binding of `CNC(=O)[C@@H]1CC[C@@H](n2c(-c3ccc4cnccc4c3)nc3ccc(C(=O)NCc4cccc(C(N)=O)c4)cc32)C1` is reported as 93% (binding, competition with immobilised ligand; 1 µM).
`CC1CCCN1c1nccc(-c2cnn3ncccc23)n1` (centres unmarked) gave a remaining binding of 100% (binding; 1 µM).
For `C=CC(=O)N1CCC(C(=O)NCC(=O)N2CCN(c3nc(-c4cnc(N)nc4C(F)F)nc(N4CCOCC4)n3)CC2)CC1`, the remaining binding was 83% (binding, competition with immobilised ligand; 1 µM).
`O=C(N[C@H]1CCCCC/C=C\C2C[C@@]2(C(=O)O)NC(=O)[C@@H]2C[C@@H](Oc3ccncc3)CN2C1=O)OC1CCCC1` (some centres unmarked) gave a remaining binding of 100% (cell-free assay, competition with immobilised ligand; 1 µM).
The remaining binding of `N[C@@H]1CCN(c2nccc(-c3cnn4ncccc34)n2)C1` is reported as 100% (binding; 1 µM).
With `CC(C)(O)c1cncc(-c2nc3ccc(F)cc3n2C2CC2)c1` the remaining binding was 100% (cell-free assay, competition with immobilised ligand; 1 µM).
For `CN(C)c1nccc(-c2cnc3ncccn23)n1`, the remaining binding was 84% (binding; 1 µM).
The remaining binding of `O=c1nc(-c2ccccn2)sc2ccccc12` is reported as 100% (cell-free assay, competition with immobilised ligand; 1 µM).
`CN(C)c1nccc(-c2cnn3ncccc23)n1` gave a remaining binding of 100% (binding; 1 µM).
